Data from ChEMBL document CHEMBL2086351, “Α-aryl-N-alkyl nitrones, as potential agents for stroke treatment: synthesis, theoretical calculations, antioxidant, anti-inflammatory, neuroprotective, and brain-blood barrier permeability properties” (J Med Chem, 2012).
Active and inactive are the calls of the source. No cut-off for these calls is given here.

Assays:
[1] = Permeability of the compound at pH 7.4 by PAMPA; type: ADME; conditions: read-out: permeability
How it was run: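 PAMPA-BBB method of Di et al. (passive blood–brain barrier permeation). Effective permeability is reported as Pe in 10−6 cm s−1.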

[2] = Antioxidant activity assessed as Fe3+/ascorbic acid-induced hydroxyl radical scavenging activity at 0.1 mM after 30 mins; type: functional
How it was run: (§1)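 Tested in vitro at 0.1 mM. The hydroxyl radical line measures competition with DMSO for hydroxyl radicals. Superoxide was generated at pH 7.4 and read as nitroblue tetrazolium reduction to formazan at 560 nm. LOX inhibition was measured by UV absorbance enzyme assay with plant lipoxygenase.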

Mus musculus = assay: Neuroprotective activity in NMRI mouse assessed as protection against tert-butyl hydroperoxide-mediated lethality at 150 mg/kg, ip administered 30 mins before t-BHP challenge measured after 1 to 24 hrs; type: functional; conditions: route intraperitoneal
[3] = system: Radical scavenging activity; assay: Antioxidant activity assessed as DPPH radical scavenging activity at 0.5 mM after 2 hrs by spectrophotometric analysis; type: functional
How it was run: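 DPPH radical test, measuring initial absorbance and absorbance after reaction spectrophotometrically.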

[4] = Antioxidant activity assessed as superoxide anion radical scavenging activity at 0.1 mM after 10 mins by tetrazolium dye assay; type: functional; how it was run: as §1
[5] = Neuroprotective activity in Sprague-Dawley rat primary cortical neurons assessed as reversal of oxygen-glucose deprivation-induced neuronal damage at 1 uM by treated 4 hrs after OGD challenge measured after 24 hrs by LDH release assay relative to control; type: functional, Cerebral cortex neuron
How it was run: (§2)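 Primary cortical neurons, cultured 6–8 days, underwent 4 h oxygen–glucose deprivation followed by 24 h reperfusion. Compounds (1–250 μM) were added at reperfusion. Necrotic death was read as LDH release, normalized to untreated reperfusion cells as 100%. Four independent experiments; mean ± SEM; one-way ANOVA with Holm–Sidak post test.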

[6] = target: Lipoxygenase (Glycine max) (UniProt Q39829); assay: Inhibition of soybean lipoxygenase assessed as conversion of sodium linoleate to 13-hydroperoxylinoleic acid at 0.1 mM by competitive inhibition assay; how it was run: as §1
[7] = Antioxidant activity assessed as inhibition of AAPH-induced lipid peroxidation at 0.1 mM by UV spectrophotometric analysis; type: functional
[8] = Antioxidant activity against AAPH-induced lipid peroxidation assessed as induction time of inhibition at 0.1 mM; type: functional
[9] = Neuroprotective activity in Sprague-Dawley rat primary cortical neurons assessed as reversal of oxygen-glucose deprivation-induced neuronal damage at 10 uM by treated 4 hrs after OGD challenge measured after 24 hrs by LDH release assay relative to control; type: functional, Cerebral cortex neuron; how it was run: as §2
[10] = system: Radical scavenging activity; assay: Antioxidant activity assessed as DPPH radical scavenging activity at 15 uM after 2 hrs by spectrophotometric analysis; type: functional
[11] = Neuroprotective activity in Sprague-Dawley rat primary cortical neurons assessed as reversal of oxygen-glucose deprivation-induced neuronal damage at 250 uM by treated 4 hrs after OGD challenge measured after 24 hrs by LDH release assay relative to control; type: functional, Cerebral cortex neuron; how it was run: as §2
[12] = Induction of NO release in phosphate buffer at pH 7.4 assessed as nitrite level at 0.1 mM by nitrate reductase/NADPH based Griess assay in presence of L-cysteine; type: physicochemical; conditions: pH 7.4, 100 µM
How it was run: (§3)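 Compounds at 100 μM final were dissolved in phosphate buffer pH 7.4 containing L-cysteine. Released NO was measured. Where indicated, 1 mM cysteine and a nitrate reductase/NADPH system were used. Sodium nitroprusside served as reference.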

[13] = Induction of NO release in phosphate buffer at pH 7.4 at 0.1 mM by Griess assay in presence of L-cysteine; type: physicochemical; conditions: pH 7.4, 100 µM; how it was run: as §3
[14] = Neuroprotective activity in Sprague-Dawley rat primary cortical neurons assessed as reversal of oxygen-glucose deprivation-induced neuronal damage treated 4 hrs after OGD challenge measured after 24 hrs MTT assay; type: functional, cell-based; conditions: Cerebral cortex neuron
How it was run: (§4)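 Primary cerebral cortex neurons, cultured 6–8 days, underwent 4 h oxygen–glucose deprivation. Compounds (0.1 μM–10 mM range) were added at the start of a 24 h reperfusion. Viability was read by MTT with untreated control as 100%. Neuroprotection = % recovery from the reperfusion-only value (0%) to control (100%). Three to five independent experiments; mean ± SEM.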

Rattus norvegicus = assay: Antiinflammatory activity in Fisher 344 rat assessed as inhibition of carrageenan-induced paw edema at 0.01 mmol/kg, ip measured 3.5 hrs after carrageenan challenge; type: functional; conditions: Fisher 344, ip
How it was run: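 Percent inhibition of carrageenan-induced rat paw oedema relative to untreated controls. Compounds given at 0.01 mmol/kg. Six animals per group in two independent experiments (n = 6 × 2), reported as mean ± SD. Significance versus controls by Student's t test.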

[15] = Neuroprotective activity in Sprague-Dawley rat primary cortical neurons assessed as reversal of oxygen-glucose deprivation-induced neuronal damage at 10 uM by treated 4 hrs after OGD challenge measured after 24 hrs MTT assay relative to control; type: functional, cell-based; conditions: Cerebral cortex neuron; how it was run: as §4
[16] = Neuroprotective activity in Sprague-Dawley rat primary cortical neurons assessed as reversal of oxygen-glucose deprivation-induced neuronal damage at 100 uM by treated 4 hrs after OGD challenge measured after 24 hrs by LDH release assay relative to control; type: functional, Cerebral cortex neuron; how it was run: as §2
[17] = Neuroprotective activity in Sprague-Dawley rat primary cortical neurons assessed as reversal of oxygen-glucose deprivation-induced neuronal damage at 100 uM by treated 4 hrs after OGD challenge measured after 24 hrs MTT assay relative to control; type: functional, cell-based; conditions: Cerebral cortex neuron; how it was run: as §4
[18] = Neuroprotective activity in Sprague-Dawley rat primary cortical neurons assessed as reversal of oxygen-glucose deprivation-induced neuronal damage at 5 mM by treated 4 hrs after OGD challenge measured after 24 hrs MTT assay relative to control; type: functional, cell-based; conditions: Cerebral cortex neuron; how it was run: as §4

Compound	Activity [2]	Activity (Mus musculus)	Activity [4]	inhibition [6]	inhibition [7]	TIME [8]	Activity [12]	Activity [13]	also measured
Cc1ccc2nc(Cl)c(/C=[N+](\[O-])C(C)(C)C)cc2c1	100%	70%	12%	inactive	85%	0.945 h			Papp [1]: 15 ×10⁻⁶ cm/s; Activity [3]: 1.7%; Activity [5]: 70.17%; Activity [9]: 62.22%
COc1cc(/C=C/C(=O)CC(=O)/C=C/c2ccc(O)c(OC)c2)ccc1O									Activity [10]: 35%
CC(C)(C)/[N+]([O-])=C/c1ccc(OCCO[N+](=O)[O-])cc1	98%	18%	19%	19%		0 h			Activity [3]: 0.6%; Activity [11]: 79.21%
O=[N+]([O-])OCCOc1ccc(/C=[N+](\[O-])Cc2ccccc2)cc1	100%	22%		21%	64%	0.767 h			Papp [1]: 16.8 ×10⁻⁶ cm/s; Activity [5]: 47.48%
COc1cc(/C=[N+](\[O-])Cc2ccccc2)c(Br)cc1O	78%		3%	24%	87%	0.697 h	6%	5%	
COc1ccc2c(c1)cc(/C=[N+](\[O-])C(C)(C)C)n2C	79.5%		5%	31%	80%	0.73 h	5%	3%	
CC(C)(C)c1cc(/C=[N+](\[O-])C(C)(C)C)cc(C(C)(C)C)c1O		80%		inactive	9%	0.29 h			Activity [3]: 78.6%
COc1cc(/C=[N+](/C)[O-])ccc1O			11%	59%	90%	0.3 h	8%	7%	Activity [14]: inactive
[O-]/[N+](=C\c1ccccc1)Cc1ccccc1	97%		24%		74%	0.42 h			
CC(Cc1ccc(O)c(O)c1)C(C)Cc1ccc(O)c(O)c1 (stereo not given)				40%					
COc1cc(Br)c(/C=[N+](\[O-])C(C)(C)C)cc1O	72%		11%		67%	0.12 h	3%	2%	
CC(C)(C)/[N+]([O-])=C/c1cccnc1Br	93%		10%	88%	40%	0.133 h	5.5%	4%	inhibition in vivo at 10 µmol/kg (Rattus norvegicus): 23.2%
CC(C)(C)/[N+]([O-])=C/c1c[nH]c2ccccc12	59%		15%	42%	57%	0.36 h	4.5%	3%	
COc1cc(Br)c(/C=[N+](\[O-])C(C)(C)C)cc1OC	90%		15%		47%	0.00867 h	2%	1%	
CC(C)(C)/[N+]([O-])=C/c1cccnc1Cl	30%		5%	59%	37%	0.497 h	4%	2%	
O=C(O)/C=C/c1ccc(O)c(O)c1			15%						

Compound	Activity [2]	Activity (Mus musculus)	Activity [4]	inhibition [6]	inhibition [7]	TIME [8]	Activity [12]	Activity [13]	also measured
O=c1c(O)c(-c2ccc(O)c(O)c2)oc2cc(O)cc(O)c12									Activity [10]: 94.2%
Cc1ccc2nc(Cl)c(/C=[N+](\[O-])Cc3ccccc3)cc2c1	95%	72%	23%	inactive	37%	1.3 h			Activity [15]: 75.7%; Activity [16]: 66.82%; Activity [3]: 42.3%; Activity [17]: 105%; Activity [9]: 63.01%
CC(C)(C)/[N+]([O-])=C/c1ccc(OCCCO[N+](=O)[O-])cc1	54%	30%	2%	57%	49%	0.783 h			Activity [16]: 55.57%; Activity [3]: 0.4%
CC(C)(C)c1cc(/C=[N+](\[O-])Cc2ccccc2)cc(C(C)(C)C)c1O	77%	82%	8%	inactive	61%	1.38 h			Activity [16]: 53.8%; Activity [3]: 81.9%; Activity [11]: 56.95%
COc1cc(Br)c(/C=[N+](\[O-])Cc2ccccc2)cc1OC			16%	21%	inactive	0.895 h	1%	1%	
CC(C)(C)/[N+]([O-])=C/c1ccc(Br)o1	95%	37%		39%		0 h			Activity [3]: 0%; Activity [11]: 96.26%
COc1ccc2c(c1)c(CC(=O)O)c(C)n2C(=O)c1ccc(Cl)cc1 [INDOMETHACIN]									inhibition in vivo at 10 µmol/kg (Rattus norvegicus): 47%
COc1cc(/C=[N+](\[O-])Cc2ccccc2)ccc1O	52%				90%	1.47 h	10%	9%	Activity [14]: inactive
CC(C)(C)/[N+]([O-])=C/c1ccccc1	90%		15%	83%	inactive	0 h	4.5%	2%	Activity [18]: -13.4%; Activity [16]: 67.82%; Activity [11]: 73.2%; Activity [14]: inactive
[O-]/[N+](=C\c1ccc(Br)o1)Cc1ccccc1		42%		17%		0 h			Activity [3]: 8.6%; Activity [5]: 61.87%; Activity [9]: 114.17%
COc1cc(Br)c(/C=[N+](\[O-])Cc2ccccc2)cc1O			6%		89%	1.41 h	2%	2%	Activity [14]: inactive
Cc1c(C)c2c(c(C)c1O)CCC(C)(C(=O)O)O2 (stereo not given)	73%				63%	1.03 h			
C[N+](C)(C)CCOP(=O)(O)OP(=O)([O-])OC[C@H]1O[C@@H](n2ccc(N)nc2=O)[C@H](O)[C@@H]1O [CITICOLINE]									Activity [15]: 87.4%; Activity [16]: 61.26%; Activity [17]: 53.2%; Activity [11]: 84.64%
C/[N+]([O-])=C/c1ccccc1	77%		8%	22%	5%	0.0167 h			inhibition in vivo at 10 µmol/kg (Rattus norvegicus): 26.5%; Activity [14]: inactive
O=[N+]([O-])OCCCOc1ccc(/C=[N+](\[O-])Cc2ccccc2)cc1	98%	31%		30%	81%	0.61 h			Activity [15]: 77.6%; Papp [1]: 22 ×10⁻⁶ cm/s; Activity [17]: 83%; Activity [9]: 45.37%
